According to ChEMBL document CHEMBL1649209, “Improved murine model of malaria using Plasmodium falciparum competent strains and non-myelodepleted NOD-scid IL2Rgammanull mice engrafted with human erythrocytes” (2009):
Activity calls are given as the source filed them. The rule behind the calls is not given here.

Legend:
[1] = test system: Plasmodium falciparum; assay: Antimalarial activity against Plasmodium falciparum Pf3D70087/N9 infected in immunodeficient HM-IL2Rgamma null mouse after 7 days; format: functional
Outline: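 Four-day test in female NOD-scid IL2Rγnull mice engrafted by daily i.p. injections of human erythrocytes. Mice were infected i.v. with 20 × 10^6 Pf3D70087/N9-infected hE, then randomized 3 days later (3/group) and dosed orally once daily for 4 days. Day-7 parasitemia was measured by SYTO-16/TER-119 flow cytometry relative to vehicle. ED90 came from a sigmoid dose-response fit.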

[2] = test system: Plasmodium falciparum; assay: Antimalarial activity against Plasmodium falciparum Pf3D70087/N9 infected in immunodeficient HM-beta2 m null mouse after 7 days; format: functional
[3] = test system: Plasmodium falciparum; assay: Antimalarial activity against Plasmodium falciparum PfV1S0176/N10 infected in immunodeficient HM-IL2Rgamma null mouse after 7 days; format: functional
[4] = test system: Plasmodium falciparum; assay: Antimalarial activity against Plasmodium falciparum Pf3D70087/N9 infected in immunodeficient HM-IL2Rgamma null mouse assessed as decreased parasitemia at 50 mg/kg, po for 4 days after 28 days; format: functional, organism-based; set-up: dose 50 mg/kg
Outline: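 Engrafted NOD-scid IL2Rγnull mice each carried about […] Pf3D70087/N9-infected hE. They were dosed orally at 50 mg/kg once daily for four consecutive days. Peripheral blood was checked for parasites up to at least 28 days after treatment ended.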

Compound | ED90 [1] | ED90 [2] | ED90 [3] | Activity [4]
C[C@H]1[C@H](OC(=O)CCC(=O)O)O[C@@H]2O[C@@]3(C)CC[C@H]4[C@H](C)CC[C@@H]1[C@@]24OO3 [ARTESUNATE] | 12.9 mg/kg | 12.7 mg/kg | <20 mg/kg | 
Cc1[nH]c(CO)c(-c2ccc(Oc3ccc(OC(F)(F)F)cc3)cc2)c(=O)c1Cl | 0.6 mg/kg | 0.6 mg/kg | <1 mg/kg | 
CCc1nc(N)nc(N)c1-c1ccc(Cl)cc1 [PYRIMETHAMINE] | 0.5 mg/kg | 0.9 mg/kg | >50 mg/kg | 
CCN(CC)CCCC(C)Nc1ccnc2cc(Cl)ccc12 (stereo not drawn) [CHLOROQUINE] | 4.9 mg/kg | 4.4 mg/kg | >50 mg/kg | Active
